# According to ChEMBL document CHEMBL1124931, “Fluoro carbocyclic nucleosides: synthesis and antiviral activity of 2'- and 6'-fluoro carbocyclic pyrimidine nucleosides including carbocyclic 1-(2-deoxy-2-fluoro-beta-D-arabinofuranosyl)-5-methyluracil and carbocyclic 1-(2-deoxy-2-fluoro-beta-D-arabinofuranosyl)-5-iodouracil” (1990):
# Experiments:
# [1] = tested on: Vero; assay: Cytotoxic effect on Vero cells was determined in mock infected cell monolayers incubated with the compound for 48 hr at 37 degree celsius.; format: functional, Chlorocebus sabaeus
# In short: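 Mock-infected confluent Vero monolayers exposed to compound for 48 h at 37 °C. Examined microscopically, with gross changes in cell staining, number or morphology scored. The cytotoxic dose is the level affecting 50% of the monolayer.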
# [2] = tested on: Vero; assay: Antiherpes activity was measured in a plaque reduction assay in Vero cells, against HSV-1 strain KOS.; format: functional; settings: Chlorocebus sabaeus, read-out: ID50 (the source's name)
# In short: (§1)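 Confluent Vero monolayers infected with 30–40 PFU of HSV-1 (KOS) or HSV-2 (186). After 1 h adsorption at 37 °C, overlaid with maintenance medium containing 0.75% carboxymethylcellulose plus a range of compound concentrations. Incubated 2 further days at 37 °C, then fixed and stained and plaques counted. ID50 is the concentration giving 50% inhibition of plaque formation.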
# [3] = tested on: Vero; assay: Antiherpes activity was measured in a plaque reduction assay in Vero cells, against HSV-2 strain 186.; format: functional; settings: Chlorocebus sabaeus, read-out: ID50 (the source's name); in short: as §1
Structure (SMILES),Cytotoxicity [1],IC50 [2],IC50 [3]
O=c1[nH]c(=O)n([C@H]2C[C@H](O)[C@@H](CO)[C@@H]2F)cc1I,> 300 µg/mL,> 300 µg/mL,> 300 µg/mL
Nc1ccn([C@@H]2C[C@H](CO)[C@@H](O)[C@H]2F)c(=O)n1,> 300 µg/mL,18 µg/mL,44 µg/mL
O=c1[nH]c(=O)n([C@H]2C[C@H](O)[C@@H](CO)[C@H]2F)cc1I,> 300 µg/mL,> 300 µg/mL,> 300 µg/mL
Nc1ccn([C@@H]2C[C@H](CO)[C@@H](O)[C@@H]2F)c(=O)n1,> 100 µg/mL,13 µg/mL,82 µg/mL
O=c1[nH]c(=O)n([C@@H]2C[C@H](CO)[C@@H](O)C2)cc1I,300 µg/mL,0.07 µg/mL,97 µg/mL
Cc1cn(C2CC(CO)C(O)C2F)c(=O)[nH]c1=O (stereo not drawn),> 100 µg/mL,> 100 µg/mL,> 100 µg/mL
O=c1[nH]c(=O)n(C2CC(CO)C(O)C2F)cc1I (stereo not drawn),> 100 µg/mL,11 µg/mL,> 100 µg/mL
Cc1cn(C2CC(CO)C(O)C2(F)F)c(=O)[nH]c1=O (stereo not drawn),> 100 µg/mL,> 100 µg/mL,> 100 µg/mL
O=c1ccn(C2CC(O)C(CO)C2F)c(=O)[nH]1 (stereo not drawn),> 300 µg/mL,> 300 µg/mL,> 300 µg/mL
Cc1cn([C@@H]2O[C@H](CO)[C@@H](O)[C@@H]2F)c(=O)[nH]c1=O [5-METHYL-2'-FLUOROARAURACIL],> 30 µg/mL,0.05 µg/mL,0.05 µg/mL
O=c1[nH]c(=O)n([C@H]2C[C@H](O)[C@@H](CO)O2)cc1I [IDOXURIDINE],> 30 µg/mL,0.1 µg/mL,0.9 µg/mL
